Scp1 inh – blocks human Scp-1 phosphatase activity; inhibition, % at 20 µM; AID 493091; Recombinant Scp1, phosphopeptide, malachite green phosphate absorbance; 340,000 tested, 0.88% active;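 active = inhibition above about 50% at 20 µM, limit read from the data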
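Material – SCP-1 phosphatase catalytic domain, residues 76-261 · Buffer or medium – Acidic Tris acetate buffer with magnesium and detergent · Also added – Phospho 17-mer peptide substrate · Compound – single 20 µM dose, 1% DMSO · Times – 45 min room-temperature reaction, 5 min colour, 30 min stabiliser · Technique – Phosphate-binding colour reagent, absorbance read at 630 nm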
SUMO1 PPI mod – modulators of human SUMO1-mediated protein-protein interactions; P63165; SUMO1 binding to a labelled peptide, TR-FRET, 1 h; 360,000 tested, 0.33% active; inhibition, % at 20 µM; in the data active = inhibition above about 37%
Target sequence (P63165 whole entry, looked up): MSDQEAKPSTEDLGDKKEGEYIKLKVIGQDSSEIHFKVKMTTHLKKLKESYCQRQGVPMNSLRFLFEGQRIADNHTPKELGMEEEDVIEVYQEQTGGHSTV
LMPTP block – LMPTP (human) inhibition. P24666. recombinant LMPTP-A, OMFP fluorogenic substrate, fluorescence intensity. inhibition, % at 20 µM. 360,000 tested, 0.22% active;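 active = compounds that cut the enzyme signal by at least half of the control window in the single-dose screen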
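Test system: LMPTP-A, protein tyrosine phosphatase of low molecular weight; Input: 0.625 nM enzyme; Incubation: 50 min dark incubation at room temperature; Signal: endpoint fluorescence intensity from OMFP dephosphorylation; Read-out basis: % inhibition versus control wells.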
STEP block – inhibitors of human striatal-enriched phosphatase STEP. P54829. recombinant STEP, OMFP fluorogenic substrate, fluorescence. inhibition, % at 20 µM. 360,000 tested, 0.25% active;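 active = inhibition at 20 µM, scaled per plate between control wells, above about 37%, limit read from the data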
Target sequence (P54829 whole entry, looked up): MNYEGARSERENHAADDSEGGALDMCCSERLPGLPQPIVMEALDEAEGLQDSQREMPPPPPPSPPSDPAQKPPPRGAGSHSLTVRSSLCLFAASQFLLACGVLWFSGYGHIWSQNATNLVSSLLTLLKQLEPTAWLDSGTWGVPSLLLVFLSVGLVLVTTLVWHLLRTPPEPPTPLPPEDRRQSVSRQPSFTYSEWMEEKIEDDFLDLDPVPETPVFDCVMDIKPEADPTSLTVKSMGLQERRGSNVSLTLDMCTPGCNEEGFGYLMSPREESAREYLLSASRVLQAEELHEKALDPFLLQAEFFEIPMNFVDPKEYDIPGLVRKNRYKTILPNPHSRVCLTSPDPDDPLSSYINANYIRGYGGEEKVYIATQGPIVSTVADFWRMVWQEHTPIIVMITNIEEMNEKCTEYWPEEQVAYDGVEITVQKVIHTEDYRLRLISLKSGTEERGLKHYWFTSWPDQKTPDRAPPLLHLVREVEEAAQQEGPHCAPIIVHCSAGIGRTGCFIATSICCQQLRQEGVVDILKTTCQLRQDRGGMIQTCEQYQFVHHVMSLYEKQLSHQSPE
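medium = Bis-Tris buffer pH 6.0, 2.5 mM DTT, 0.005% Tween 20 | test system = STEP (striatal-enriched tyrosine phosphatase) enzyme, cell-free | measure = normalized % inhibition | compound dosing = 20 µM, 1% DMSO | also added = 25 µM OMFP | schedule = reaction 20 min, ambient temperature | measured by = fluorescence read at 480 nm ex / 540 nm em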
DNMT1 block – inhibitors of human DNMT1; DNMT1 molecular beacon, Hinp1I cleavage, fluorescence; inhibition (reported as % activation of signal), % at 10 µM; 360,000 tested, 0.83% active; AID 588458; in the data active = inhibition above about 50%
Rpn11 block – Rpn11 (human) deubiquitinase inhibition. human 26S proteasome, Ub4-pepOG fluorescence polarization; 20S core pre-blocked with epoxomicin. inhibition, % at 20 µM. 360,000 tested, 0.59% active;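 active = inhibition at 20 µM, scaled to each plate's controls, above about 33%, limit read from the data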
Rpn11 confirm – confirmation of human proteasome Rpn11 inhibitors; shares compounds with Rpn11 block; purified human 26S proteasome, Ub4-pepOG fluorescence polarization; proteasome pretreated with epoxomicin; inhibition, % at 20 µM; 1,900 tested, 29% active
MMP-2 counter – MMP-2 (human) inhibition counter-screen. inhibition, % at 20 µM. AID 602330. 1,900 tested, 4% active. shares compounds with Rpn11 block. recombinant MMP-2, FRET peptide cleavage fluorescence;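 note: human MMP-2 activated beforehand with APMA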
Thrombin inh – counter-screen for RPN11 inhibitors: inhibition of bovine thrombin | 1,900 tested, 13% active | inhibition, % at 20 µM | shares compounds with Rpn11 block | bovine thrombin cleavage of Ub4-pepOG, fluorescence polarization;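 active = mean inhibition at least 40% at 20 µM, or signal 3 deviations below plate average, so some actives read negative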
A number is an active result. Rows were chosen to be rich in hits. Some 2.3% of all compounds tested hit in one or more screens of this group. Cut-off read from the data, not from the text of the source, unless noted: active = inhibition above about 40%; inactive = the rest.

Cc1ccc(C(CCNC(C)c2cccs2)c2ccco2)cc1 (stereo unspecified) was read as Scp1 inh inactive, SUMO1 PPI mod inactive, LMPTP block inactive, STEP block inactive, DNMT1 block inactive and Rpn11 block inactive.
For CCN(CC)S(=O)(=O)c1cc(C)ccc1SC the results were Scp1 inh inactive, SUMO1 PPI mod inactive, LMPTP block inactive, STEP block inactive, DNMT1 block inactive, Rpn11 block 27.8, Rpn11 confirm inactive, MMP-2 counter inactive and Thrombin inh inactive.
For Cn1c2ccccc2c2cc(/C=N/NC(=O)c3cc(O)cc(O)c3)ccc21 the results were Scp1 inh inactive, SUMO1 PPI mod inactive, LMPTP block inactive, STEP block inactive, DNMT1 block inactive and Rpn11 block inactive.
Screening CCN1C(=O)/C(=C/C=C2/CCCN2C)OC1=S returned Scp1 inh inactive, SUMO1 PPI mod inactive, LMPTP block inactive, STEP block inactive, DNMT1 block inactive, Rpn11 block 76.1, Rpn11 confirm 42.5, MMP-2 counter inactive and Thrombin inh 53.6.
For Cc1ccc(-c2cc3c(N=O)c4ccccc4c-3n[nH]2)cc1 the results were Scp1 inh inactive, SUMO1 PPI mod inactive, LMPTP block inactive, STEP block inactive, DNMT1 block 75, Rpn11 block 69, Rpn11 confirm inactive, MMP-2 counter inactive and Thrombin inh inactive.
For O=S(=O)(c1ccc(Cl)cc1)N1CCc2ccccc21 the results were Scp1 inh inactive, SUMO1 PPI mod inactive, LMPTP block inactive, STEP block inactive, DNMT1 block inactive, Rpn11 block 42.4, Rpn11 confirm 147.3, MMP-2 counter inactive and Thrombin inh 131.6.
For CSc1nc(N)nc(SCC(=O)CC(=O)OC(C)C)c1C#N the results were Scp1 inh inactive, SUMO1 PPI mod inactive, LMPTP block inactive, STEP block inactive, DNMT1 block inactive, Rpn11 block 78, Rpn11 confirm inactive, MMP-2 counter inactive and Thrombin inh inactive.
`O=C(N/N=C/c1sc(N2CCOCC2)nc1-c1ccccc1)c1ccccc1O` gave Scp1 inh inactive, SUMO1 PPI mod inactive, LMPTP block inactive, STEP block inactive, DNMT1 block inactive, Rpn11 block 57.8, Rpn11 confirm inactive, MMP-2 counter inactive and Thrombin inh inactive.
CC[n+]1c(/C=C2\Sc3ccccc3N2C)ccc2cccc(C)c21 was read as Scp1 inh inactive, SUMO1 PPI mod inactive, LMPTP block 80.8, STEP block inactive, DNMT1 block inactive, Rpn11 block 101.5, Rpn11 confirm 95.8, MMP-2 counter inactive and Thrombin inh 156.9.
Screening CNc1snc(C)c1C(=O)OCC(=O)NCc1ccccc1OC returned Scp1 inh inactive, SUMO1 PPI mod inactive, LMPTP block inactive, STEP block inactive, DNMT1 block inactive and Rpn11 block inactive.
`CCOc1ccc(OCCC(=O)Nc2ccc(N3CCOCC3)cc2N2CCOCC2)cc1` gave SUMO1 PPI mod inactive, LMPTP block inactive, STEP block inactive, DNMT1 block inactive and Rpn11 block inactive.
`NC(=S)NNc1ccnc2cc(Cl)ccc12` gave Scp1 inh inactive, SUMO1 PPI mod inactive, LMPTP block inactive, STEP block inactive, DNMT1 block inactive and Rpn11 block inactive.
For O=C(O)c1cccc(NC(=S)NC(NC(=O)c2ccccc2[N+](=O)[O-])C(Cl)(Cl)Cl)c1 (stereo unspecified) the results were Scp1 inh inactive, SUMO1 PPI mod inactive, LMPTP block inactive, STEP block inactive, DNMT1 block inactive and Rpn11 block inactive.
For COc1ccc(/C=c2/sc3n(c2=O)C(c2ccccc2OC)C2=C(N=3)c3ccccc3CC2)cc1O (stereo unspecified) the results were Scp1 inh inactive, SUMO1 PPI mod inactive, LMPTP block inactive, STEP block inactive, DNMT1 block inactive, Rpn11 block 48, Rpn11 confirm inactive, MMP-2 counter inactive and Thrombin inh inactive.
`O=C(O)CC(C(=O)O)N1C(=O)/C(=C/C=C/c2ccco2)SC1=S` (stereo unspecified) gave Scp1 inh 88, SUMO1 PPI mod 112, LMPTP block 66, STEP block 89, DNMT1 block 79, Rpn11 block 64, Rpn11 confirm 97, MMP-2 counter 59 and Thrombin inh inactive.
CCc1nc(Nc2ccccc2F)c2oc3ccccc3c2n1 was read as Scp1 inh inactive, SUMO1 PPI mod inactive, LMPTP block inactive, STEP block inactive, DNMT1 block inactive and Rpn11 block inactive.
Screening c1ccc(Nc2c(-c3ccco3)nc3ccccn23)cc1 returned Scp1 inh inactive, SUMO1 PPI mod inactive, LMPTP block inactive, STEP block inactive, DNMT1 block inactive and Rpn11 block inactive.
For Cc1ccc(-c2ccc(/C=C3\SC(N4CCOCC4)=NC3=O)o2)cc1 the results were Scp1 inh inactive, SUMO1 PPI mod inactive, LMPTP block inactive, STEP block inactive, DNMT1 block inactive, Rpn11 block 60, Rpn11 confirm 48, MMP-2 counter inactive and Thrombin inh inactive.
Cc1ccccc1NC(=S)NCc1cccs1 was read as Scp1 inh inactive, SUMO1 PPI mod inactive, LMPTP block inactive, STEP block inactive, DNMT1 block inactive, Rpn11 block 162, Rpn11 confirm inactive, MMP-2 counter inactive and Thrombin inh inactive.
`CCOC(=O)c1c(NC(=O)CC(C)C)sc(C(C)=O)c1C` gave Scp1 inh inactive, SUMO1 PPI mod inactive, LMPTP block inactive, STEP block inactive, DNMT1 block inactive and Rpn11 block inactive.
For CN(CCCS(=O)(=O)[O-])c1ccc(/C=C/c2ccc3ccccc3[n+]2C)cc1 the results were Scp1 inh inactive, SUMO1 PPI mod inactive, LMPTP block inactive, STEP block inactive, DNMT1 block inactive and Rpn11 block inactive.
For Cc1ccc(N=Cc2nc(-c3ccc(C)cc3)oc2O)cc1 the results were Scp1 inh inactive, SUMO1 PPI mod inactive, LMPTP block inactive, STEP block inactive, DNMT1 block inactive and Rpn11 block inactive.

Assay outcomes: PubChem, Sanford-Burnham Center for Chemical Genomics
